Data reported in ChEMBL document CHEMBL1764983, “Structure-activity study to develop cationic lipid-conjugated haloperidol derivatives as a new class of anticancer therapeutics” (J Med Chem, 2011).
Calls of active or inactive are those of the source. No cut-off for these calls is given here.

Columns and labels:
B16-F10 [1] = test: Induction of apoptosis in mouse B16F10 cells expressing sigma receptor assessed as increase of Bax/Bcl-2 protein ratio at 10 uM after 24 hrs by Western blotting; assay type: functional, cell-based
How it was run: (§1)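 B16F10 cells (in RPMI) and HUVEC (passages 2-3, in EBM with bullet kit minus serum) exposed to 10 μM compound or left untreated for 24 h under charcoal-stripped serum conditions. Whole-cell lysates made in cold RIPA (pH 7.4) with phosphatase/protease inhibitors and 2 mM vanadate. SDS-PAGE gradient gel, PVDF transfer, probed for caspase 3, Bax, Bcl-2, Akt, pAkt and β-actin with HRP-chemiluminescence detection.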

MCF7 [2] = test: Induction of apoptosis in human MCF7 cells expressing sigma receptor assessed as viable cells using annexin V/propidium iodide staining at 5 uM after 24 hrs by flow cytometry (reference value: 97.33%); assay type: functional
B16-F10 [3] = test: Antitumor activity against mouse B16F10 cells expressing sigma receptor xenografted in C57BL6/J mouse assessed as increase of apoptotic region in tumor at 7.5 mg/kg, ip administered 5 times with gap 2 to 3 days by TUNEL assay; assay type: functional, organism-based; set-up: dose 7.5 mg/kg
How it was run: (§2)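 Male C57BL6/J mice, 6-8 weeks old, given 2 × 10⁵ B16F10 cells s.c. in the lower right abdomen. From day 11, groups of four mice received 7.5 mg/kg i.p. in PBS with 10% DMSO, five injections 2-3 days apart. Tumours measured three times a week; volume = 0.5ab². Tumours excised on day 23, cut as 10 μm cryosections, fixed and fluorometric TUNEL-stained.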

B16-F10 [4] = test: Induction of apoptosis in mouse B16F10 cells expressing sigma receptor assessed as viable cells using annexin V/propidium iodide staining at 5 uM after 24 hrs by flow cytometry (reference value: 98.30%); assay type: functional
HEK293 [5] = test: Induction of apoptosis in human HEK293 cells expressing sigma receptor assessed as late apoptotic cells using annexin V/propidium iodide staining at 5 uM after 24 hrs by flow cytometry (reference value: […]); assay type: cell-based; settings: hek293, 24 h
MCF7 [6] = test: Induction of apoptosis in human MCF7 cells expressing sigma receptor assessed as early apoptotic cells using annexin V/propidium iodide staining at 5 uM after 24 hrs by flow cytometry (reference value: 0.92%); assay type: functional
B16-F10 [7] = test: Antitumor activity against mouse B16F10 cells expressing sigma receptor xenografted in C57BL6/J mouse assessed as tumor regression at 7.5 mg/kg, ip administered 5 times with gap 2 to 3 days; assay type: functional, organism-based; set-up: dose 7.5 mg/kg; how it was run: as §2
MCF7 [8] = test: Induction of apoptosis in human MCF7 cells expressing sigma receptor assessed as late apoptotic cells using annexin V/propidium iodide staining at 5 uM after 24 hrs by flow cytometry (reference value: 1.48%); assay type: functional
MCF7 [9] = test: Induction of apoptosis in human MCF7 cells expressing sigma receptor assessed as necrotic cells using annexin V/propidium iodide staining at 5 uM after 24 hrs by flow cytometry (reference value: 0.27%); assay type: functional
[10] = Induction of apoptosis in human HEK293 cells expressing sigma receptor assessed as viable cells using annexin V/propidium iodide staining at 5 uM after 24 hrs by flow cytometry (reference value: 99.76%); assay type: cell-based; settings: read-out: Activity
MCF7 [11] = test: Cytotoxicity against human MCF7 cells expressing sigma receptor after 48 hrs by MTT assay; assay type: functional, cell-based; settings: MCF7, 48 h
How it was run: (§3)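 MTT reduction assay. Cells grown in RPMI-1640 with 10% FBS at 37 °C, 5% CO₂, and used at 85-90% confluency. Seeded at 5000 cells/well 18-24 h ahead, then exposed continuously for 48 h in triplicate wells. Working solutions made in 10% FBS medium with DMSO ≤1%. Cells washed before MTT.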

MDA-MB-231 [12] = test: Cytotoxicity against human MDA-MB-231 cells expressing sigma receptor at 0.5 to 50 uM after 48 hrs by MTT assay; assay type: functional, cell-based; how it was run: as §3
HUVEC [13] = test: Induction of apoptosis in HUVEC assessed as increase of cleaved caspase 3 expression at 10 uM after 24 hrs by Western blotting; assay type: functional, cell-based; settings: Homo sapiens; how it was run: as §1
ZR-75-1 = test: Cytotoxicity against human ZR-75-1 cells expressing sigma receptor after 48 hrs by MTT assay; assay type: functional, cell-based; settings: ZR-75-1, 48 h; how it was run: as §3
B16-F10 [14] = test: Induction of apoptosis in mouse B16F10 cells expressing sigma receptor assessed as increase of cleaved caspase 3 expression at 10 uM after 24 hrs by Western blotting; assay type: functional, cell-based; how it was run: as §1
HUVEC [15] = test: Induction of apoptosis in HUVEC assessed as increase of Bax/Bcl-2 protein ratio at 10 uM after 24 hrs by Western blotting; assay type: functional, cell-based; settings: Homo sapiens; how it was run: as §1
B16-F10 [16] = test: Induction of apoptosis in mouse B16F10 cells expressing sigma receptor assessed as phosphorylated Akt level at 10 uM after 24 hrs by Western blotting; assay type: functional, cell-based; how it was run: as §1
COS-1 [17] = test: Cytotoxicity against african green monkey COS1 cells expressing sigma receptor after 48 hrs by MTT assay; assay type: cell-based; settings: Chlorocebus aethiops, COS-1, 48 h; how it was run: as §3
HEK293 [18] = test: Cytotoxicity against human HEK293 cells expressing sigma receptor after 48 hrs by MTT assay; assay type: cell-based; settings: HEK293, 48 h; how it was run: as §3
HEK293 [19] = test: Induction of apoptosis in human HEK293 cells expressing sigma receptor assessed as necrotic cells using annexin V/propidium iodide staining at 5 uM after 24 hrs by flow cytometry (reference value: 0.06%); assay type: cell-based; settings: hek293, 24 h
COS-1 [20] = test: Induction of apoptosis in against african green monkey COS1 cells expressing sigma receptor assessed as necrotic cells using annexin V/propidium iodide staining at 5 uM after 24 hrs by flow cytometry (reference value: 0.08%); assay type: cell-based; settings: chlorocebus aethiops, cos-1, 24 h
B16-F10 [21] = test: Induction of apoptosis in mouse B16F10 cells expressing sigma receptor assessed as increase of Bax protein expression at 10 uM after 24 hrs by Western blotting; assay type: functional, cell-based; how it was run: as §1
[22] = Induction of apoptosis in against african green monkey COS1 cells expressing sigma receptor assessed as viable cells using annexin V/propidium iodide staining at 5 uM after 24 hrs by flow cytometry (reference value: 99.82%); assay type: cell-based; settings: chlorocebus aethiops, COS-1 cells expressing sigma receptor; read-out: Activity
COS-1 [23] = test: Induction of apoptosis in against african green monkey COS1 cells expressing sigma receptor assessed as late apoptotic cells using annexin V/propidium iodide staining at 5 uM after 24 hrs by flow cytometry (reference value: 0.04%); assay type: cell-based; settings: chlorocebus aethiops, cos-1, 24 h
B16-F10 [24] = test: Induction of apoptosis in mouse B16F10 cells expressing sigma receptor assessed as decrease of Bcl-2 protein expression at 10 uM after 24 hrs by Western blotting; assay type: functional, cell-based; how it was run: as §1
B16-F10 [25] = test: Induction of apoptosis in mouse B16F10 cells expressing sigma receptor assessed as early apoptotic cells using annexin V/propidium iodide staining at 5 uM after 24 hrs by flow cytometry (reference value: 0.92%); assay type: functional
B16-F10 [26] = test: Induction of apoptosis in mouse B16F10 cells expressing sigma receptor assessed as late apoptotic cells using annexin V/propidium iodide staining at 5 uM after 24 hrs by flow cytometry (reference value: 1.21%); assay type: functional
B16-F10 [27] = test: Induction of apoptosis in mouse B16F10 cells expressing sigma receptor assessed as necrotic cells using annexin V/propidium iodide staining at 5 uM after 24 hrs by flow cytometry (reference value: 0.25%); assay type: functional
MDA-MB-231 [28] = test: Cytotoxicity against human MDA-MB-231 cells expressing sigma receptor after 48 hrs by MTT assay; assay type: functional, cell-based; settings: MDA-MB-231, 48 h; how it was run: as §3
HUVEC [29] = test: Induction of apoptosis in HUVEC assessed as phosphorylated Akt level at 10 uM after 24 hrs by Western blotting; assay type: functional, cell-based; settings: Homo sapiens; how it was run: as §1
HEK293 [30] = test: Induction of apoptosis in human HEK293 cells expressing sigma receptor assessed as early apoptotic cells using annexin V/propidium iodide staining at 5 uM after 24 hrs by flow cytometry (reference value: […]); assay type: cell-based; settings: hek293, 24 h
COS-1 [31] = test: Induction of apoptosis in against african green monkey COS1 cells expressing sigma receptor assessed as early apoptotic cells using annexin V/propidium iodide staining at 5 uM after 24 hrs by flow cytometry (reference value: 0.06%); assay type: cell-based; settings: chlorocebus aethiops, cos-1, 24 h
MCF7 [32] = test: Cytotoxicity against human MCF7 cells expressing sigma receptor at 0.5 to 50 uM after 48 hrs by MTT assay; assay type: functional, cell-based; how it was run: as §3
B16-F10 [33] = test: Cytotoxicity against mouse B16F10 cells expressing sigma receptor after 48 hrs by MTT assay; assay type: functional, cell-based; settings: B16-F10, 48 h; how it was run: as §3
MCF7 [34] = test: Cytotoxicity against sigma receptor depleted human MCF7 cells assessed as cell viability at 10 uM after 48 hrs by MTT assay in presence of siRNA treated for 4 hrs before compound challenge

Row | SMILES | Activity (MCF7 [2]) | Activity (B16-F10 [4]) | Activity (HEK293 [5]) | Activity (MCF7 [6]) | Activity (MCF7 [8]) | Activity (MCF7 [9]) | viability at 24 h, 5 µM [10] | Activity (MDA-MB-231 [12]) | Activity (HEK293 [19]) | Activity (COS-1 [20]) | viability at 24 h, 5 µM [22] | Activity (COS-1 [23]) | Activity (B16-F10 [25]) | Activity (B16-F10 [26]) | Activity (B16-F10 [27]) | Activity (HEK293 [30]) | Activity (COS-1 [31]) | Activity (MCF7 [32]) | also measured
1 | CCCCCCCC[N+](C)(CCCCCCCC)CC(=O)NCCC(=O)OC1(c2ccc(Cl)cc2)CCN(CCCC(=O)c2ccc(F)cc2)CC1.[Cl-] | 47.43% | 41.47% | 0.15% | 5.02% | 33.2% | 14.35% | 99.6% | Active | 0.14% | 0.12% | 99.7% | 0.06% | 4.1% | 53.41% | 1.03% | 0.14% | 0.11% | Active | Activity (B16-F10 [1]): Active; Activity (B16-F10 [3]): Active; Activity (B16-F10 [7]): Active; IC50 (MCF7 [11]): 2.5 µM; Activity (HUVEC [13]): Active; IC50 (ZR-75-1): 2.5 µM; Activity (B16-F10 [14]): Active; Activity (HUVEC [15]): Active; Activity (B16-F10 [16]): Active; IC50 (COS-1 [17]): 7 µM; IC50 (HEK293 [18]): 7 µM; Activity (B16-F10 [21]): Active; Activity (B16-F10 [24]): Active; IC50 (MDA-MB-231 [28]): 2.5 µM; Activity (HUVEC [29]): Active; IC50 (B16-F10 [33]): 2.5 µM; viability at 10 µM (MCF7 [34]): 25%
2 | O=C(CCCN1CCC(O)(c2ccc(Cl)cc2)CC1)c1ccc(F)cc1 [HALOPERIDOL] | 97.66% | 97.17% | 0.18% | 0.51% | 1.74% | 0.09% | 99.6% | Active | 0.07% | 0.17% | 99.6% | 0.16% | 0.29% | 0.95% | 1.58% | 0.11% | 0.11% | Active | 
3 | CCCCCCCCCCCC[N+](C)(CCCCCCCCCCCC)CC(=O)NCCC(=O)OC1(c2ccc(Cl)cc2)CCN(CCCC(=O)c2ccc(F)cc2)CC1 |  |  |  |  |  |  |  | Active |  |  |  |  |  |  |  |  |  | Active | 
4 | CCCC[N+](C)(CCCC)CC(=O)NCCC(=O)OC1(c2ccc(Cl)cc2)CCN(CCCC(=O)c2ccc(F)cc2)CC1 |  |  |  |  |  |  |  | Active |  |  |  |  |  |  |  |  |  | Active | 
5 | CCCCCCCCCCCCCCCC[N+](C)(CCCCCCCCCCCCCCCC)CC(=O)NCCC(=O)OC1(c2ccc(Cl)cc2)CCN(CCCC(=O)c2ccc(F)cc2)CC1 |  |  |  |  |  |  |  | Active |  |  |  |  |  |  |  |  |  | Active | 
